# Experimental data collected from several papers.
# Lines come from different studies, so protocols differ.
# Target: Ephrin type-B receptor 3 (EPHB3, Homo sapiens, UniProt P54753)
# Sequence (P54753 34-998, as in one of the studies): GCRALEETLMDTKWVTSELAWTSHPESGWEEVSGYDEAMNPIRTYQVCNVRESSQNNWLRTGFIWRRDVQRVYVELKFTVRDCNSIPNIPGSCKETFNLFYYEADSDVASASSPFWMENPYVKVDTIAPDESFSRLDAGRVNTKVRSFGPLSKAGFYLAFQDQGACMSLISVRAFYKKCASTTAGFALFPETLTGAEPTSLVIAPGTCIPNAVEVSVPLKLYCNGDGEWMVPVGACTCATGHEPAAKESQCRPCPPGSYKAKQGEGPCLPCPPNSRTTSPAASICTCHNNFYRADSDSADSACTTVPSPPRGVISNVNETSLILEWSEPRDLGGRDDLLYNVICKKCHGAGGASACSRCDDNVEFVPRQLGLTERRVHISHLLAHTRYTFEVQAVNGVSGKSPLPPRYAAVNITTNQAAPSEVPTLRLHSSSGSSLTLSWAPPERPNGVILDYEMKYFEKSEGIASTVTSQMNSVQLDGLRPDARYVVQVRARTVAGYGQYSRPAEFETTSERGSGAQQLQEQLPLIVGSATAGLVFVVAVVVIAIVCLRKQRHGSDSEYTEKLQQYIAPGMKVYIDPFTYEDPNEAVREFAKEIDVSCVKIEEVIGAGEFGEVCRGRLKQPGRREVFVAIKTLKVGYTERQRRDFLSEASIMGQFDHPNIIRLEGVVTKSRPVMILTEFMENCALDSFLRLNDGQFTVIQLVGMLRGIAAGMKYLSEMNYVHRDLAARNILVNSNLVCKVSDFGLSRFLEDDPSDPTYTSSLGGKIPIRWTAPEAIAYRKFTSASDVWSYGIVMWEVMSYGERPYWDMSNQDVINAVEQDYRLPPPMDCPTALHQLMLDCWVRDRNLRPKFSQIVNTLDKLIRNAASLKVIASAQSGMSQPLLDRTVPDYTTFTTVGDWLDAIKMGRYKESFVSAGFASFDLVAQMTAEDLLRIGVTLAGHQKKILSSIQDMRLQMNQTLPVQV
Structure (SMILES),read-out,action,method,concentration,endpoint,result
Nc1nc(Nc2ccccc2)sc1C(=O)c1c(F)cccc1F,enzyme activity,inhibitor,,10 µM,remaining activity,59%
CCCOc1ccc([C@@H]2[C@@H](C(=O)O)[C@H](c3ccc4c(c3)OCO4)CN2CC(=O)Nc2c(CC)cccc2CC)cc1,cell-free assay,,competition with immobilised ligand,1 µM,remaining binding,96%
Cn1cncc1C1=CN(c2ncnc3[nH]cnc23)CCS1,enzyme activity,inhibitor,radiometric,2 µM,inhibition,20.2%
COc1cc2ncnc(Nc3ccc(Oc4ccccc4)c(C)c3C)c2cc1OC,enzyme activity,inhibitor,,1 µM,inhibition,2%
COc1cccc(CNC(=O)c2nc3scc(COCc4ccc(C(=O)O)cc4)c3c(=O)[nH]2)c1,cell-free assay,,competition with immobilised ligand,1 µM,remaining binding,85.4%
Cn1c(=O)n(-c2ccc(C(C)(C)C#N)cc2)c2c3cc(-c4cnc5ccccc5c4)ccc3ncc21,enzyme activity,inhibitor,,10 µM,remaining activity,117%
COc1cc(Nc2cnc(C#N)c(O[C@H](C)CN(C)C)n2)ncc1-c1cnn(C)c1,enzyme activity,inhibitor,radiometric,1 µM,remaining activity,68%
Nc1nc(NC2CCCCC2)sc1C(=O)c1ccccc1,enzyme activity,inhibitor,,10 µM,remaining activity,88%
CCN(CC)CCNC(=O)c1c(C)[nH]c(/C=C2\C(=O)Nc3ccc(F)cc32)c1C,enzyme activity,inhibitor,,0.3 µM,inhibition,-5%
CN([C@@H]1CCc2c(CC(=O)O)c3ccccc3n2C1)S(=O)(=O)c1ccc(F)cc1,cell-free assay,,competition with immobilised ligand,1 µM,remaining binding,88%
O=C(Nc1cnn(-c2csc(C(=O)NC3COC3)c2)c1)Nc1c(F)cccc1Cl,enzyme activity,inhibitor,,5 µM,remaining activity,96.5%
N#CCCc1ccc2c(c1)-c1[nH]c3ccc([N+](=O)[O-])cc3c1CC(=O)N2,cell-free assay,,,0.5 µM,remaining signal,102%
CO[C@@H](C)c1c(Nc2ccc([C@H](N(C)C(=O)C3CCS(=O)(=O)CC3)C(F)(F)F)cc2)cnc2cc(Cl)nn12,cell-free assay,,competition with immobilised ligand,1 µM,remaining binding,100%
CNC(=O)c1cc(Oc2ccc(NC(=O)Nc3ccc(Cl)c(C(F)(F)F)c3)cc2)ccn1,enzyme activity,inhibitor,,10 µM,inhibition,38%
Cn1nc(C(F)(F)F)cc1-c1cnc(N2CCc3cc(S(=O)(=O)Nc4c(F)cc(Cl)cc4F)cc(N4CCCC4=O)c32)nc1,cell-free assay,,competition with immobilised ligand,1 µM,remaining binding,95%
CC/C(=N\NC(=O)NCc1cccc(O)c1)c1ccc(O)c(C)c1O,enzyme activity,inhibitor,,0.1 µM,inhibition,0.6%
COc1cc(/C=C/C(=O)CC(=O)/C=C/c2ccc(O)c(OC)c2)ccc1O,enzyme activity,inhibitor,,1 µM,activity vs control,93%
Clc1ccc(Nc2nnc(Cc3ccncc3)c3ccccc23)cc1,cell-free assay,,,0.5 µM,remaining signal,65.1%
Cc1cc(NC(=O)c2cccc3cc(-c4cccc5[nH]nc(N)c45)ccc23)ccc1F,enzyme activity,inhibitor,,0.1 µM,activity vs control,88%
COc1ccnn2ncc(-c3ccnc(N(C)C)n3)c12,binding,,,1 µM,remaining binding,100%
CS(=O)(=O)N1CCCC(NC(=O)[C@H](CCC2CCCCC2)NC(=O)c2ccc(CNc3ncnc4c3nnn4-c3ccccc3)cc2)C1 (some centres unmarked),cell-free assay,,competition with immobilised ligand,0.1 µM,remaining binding,91%
Cc1sc(C(=O)NC2COC2)cc1-n1cc(NC(=O)Nc2c(F)cccc2Cl)cn1,enzyme activity,inhibitor,,10 µM,remaining activity,97.2%
CCCS(=O)(=O)Nc1ccc(F)c(C(=O)c2c[nH]c3ncc(-c4ccc(Cl)cc4)cc23)c1F,enzyme activity,inhibitor,,1 µM,inhibition,< 10%
COc1cc2nccc(Oc3ccc(NC(=O)Nc4ccc(F)cc4F)c(F)c3)c2cc1OC,thermal stability,,DSF,10 µM,ΔTm,5 to 10 °C
CC(C)(C)c1nc2c(s1)c1nc(N)ncc1c1ccc(NS(=O)(=O)c3c(F)cccc3F)c(F)c12,enzyme activity,inhibitor,radiometric,1 µM,remaining activity,93%
Cn1cc(Cl)c2c(Oc3c(F)cc(Nc4cc(Cl)nc(N)n4)cc3F)ccnc21,cell-free assay,,competition with immobilised ligand,0.1 µM,remaining binding,100%
FC(F)c1nc2ccccc2n1-c1nc(N2CCOCC2)nc(N2CCOCC2)n1,enzyme activity,inhibitor,,10 µM,remaining activity,113%
Cc1nc(C2CCN(C(=O)c3ccc(OC(F)(F)F)cc3N)CC2)c2ncc(N3CCN(C)CC3)cc2n1,cell-free assay,,competition with immobilised ligand,1 µM,remaining binding,100%
O=C1NC(=O)c2cc(Nc3ccc(F)cc3)c(Nc3ccc(F)cc3)cc21,cell-free assay,,,0.5 µM,remaining signal,94.7%
